In ChEMBL document CHEMBL4020830, “Design, Synthesis, and Evaluation of a Novel Series of Indole Sulfonamide Peroxisome Proliferator Activated Receptor (PPAR) α/γ/δ Triple Activators: Discovery of Lanifibranor, a New Antifibrotic Clinical Candidate” (J Med Chem, 2018):
Active and inactive are the calls of the source. The calls are words filed in the database; no cut-off is given here.

What was measured:
Mus musculus [1] = test: Antifibrotic activity in C57Bl6/J mouse model of CCl4-induced liver fibrosis assessed as decrease in collagen deposition in liver administered po qd for 3 weeks by picrosirius red staining based assay; format: functional, organism-based
How it was run: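 CCl4-induced liver fibrosis mice were dosed orally once daily at 3, 10 or 30 mg/kg for 3 weeks. Controls were CCl4-vehicle, vehicle oil and saline-injected groups. Liver collagen was scored by picrosirius red staining of histological sections. Plasma triglycerides and adiponectin were also measured. Analysis was one-way ANOVA with Dunnett's test.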

[2] = biological target: T1, Peroxisome proliferator-activated receptor delta (Mus musculus, UniProt P35396); test: Transactivation of mouse GAL4-fused PPARdelta LBD expressed in African green monkey COS7 cells co-expressing 5Gal4 pGL3 TK Luc after overnight incubation by luciferase reporter gene assay; format: cell-based
T1 sequence (P35396 whole entry): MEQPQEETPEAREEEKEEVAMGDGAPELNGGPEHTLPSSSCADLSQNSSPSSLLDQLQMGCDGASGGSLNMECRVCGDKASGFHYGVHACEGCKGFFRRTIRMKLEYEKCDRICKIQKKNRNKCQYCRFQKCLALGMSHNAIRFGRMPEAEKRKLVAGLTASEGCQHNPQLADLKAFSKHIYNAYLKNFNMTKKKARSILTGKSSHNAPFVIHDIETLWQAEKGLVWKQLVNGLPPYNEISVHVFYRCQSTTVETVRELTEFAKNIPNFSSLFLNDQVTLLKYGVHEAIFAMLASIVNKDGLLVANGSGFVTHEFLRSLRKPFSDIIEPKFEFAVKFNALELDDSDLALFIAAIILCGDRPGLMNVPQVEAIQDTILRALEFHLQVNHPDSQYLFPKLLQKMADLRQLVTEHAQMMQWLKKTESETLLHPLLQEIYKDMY

[3] = biological target: T2, Peroxisome proliferator-activated receptor gamma (Homo sapiens, UniProt P37231); test: Transactivation of recombinant GST-tagged PPARgamma (unknown origin) expressed in Escherichia coli assessed as N-terminal biotin-labeled LCOR (39 to 63 residues) co-activator recruitment by TR-FRET assay
T2 sequence (P37231 whole entry): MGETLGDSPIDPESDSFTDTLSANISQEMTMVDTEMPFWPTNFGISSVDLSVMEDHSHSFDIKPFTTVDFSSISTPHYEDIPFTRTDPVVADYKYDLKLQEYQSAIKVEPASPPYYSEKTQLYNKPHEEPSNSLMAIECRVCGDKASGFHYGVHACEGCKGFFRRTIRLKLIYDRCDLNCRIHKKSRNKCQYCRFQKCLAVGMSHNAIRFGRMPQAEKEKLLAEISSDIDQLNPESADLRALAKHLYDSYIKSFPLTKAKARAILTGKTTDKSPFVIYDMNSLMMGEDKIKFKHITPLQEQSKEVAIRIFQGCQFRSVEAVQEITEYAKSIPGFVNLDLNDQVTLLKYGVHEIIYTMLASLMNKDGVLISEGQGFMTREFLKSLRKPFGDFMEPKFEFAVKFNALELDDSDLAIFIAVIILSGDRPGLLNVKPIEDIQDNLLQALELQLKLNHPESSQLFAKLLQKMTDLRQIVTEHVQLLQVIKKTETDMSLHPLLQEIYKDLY

Rattus norvegicus = test: Toxicity in Sprague-Dawley rat assessed as effect on plasma volume at 100 to 1000 mg/kg for 4 weeks by evans blue dye based assay; format: organism-based; details: in vivo, 672 h
How it was run: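 Sprague-Dawley rats were treated at 100 and 1000 mg/kg. Hematocrit and plasma volume were measured after 4 weeks and heart weight after 6 weeks. Analysis was one-way ANOVA with Dunnett's test versus control.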

[4] = biological target: T2, Peroxisome proliferator-activated receptor gamma
[5] = biological target: T3, Peroxisome proliferator-activated receptor delta (Mus musculus) (UniProt P35396); test: Transactivation of PPARdelta in mouse C2C12 cells assessed increase in [14C]oleate beta-oxidation at 3 uM preincubated for 48 hrs followed by [14C]oleate addition during last 2 hrs of incubation period relative to control; format: cell-based
T3 sequence (whole entry): T1 sequence (P35396 whole entry)
How it was run: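 Fatty acid beta-oxidation was used as the functional read-out. PPARα activity was tested in human hepatoma HuH7 cells and PPARδ activity in mouse myoblast C2C12 cells, at 1, 3, 10 and 30 µM. Values are % beta-oxidation, mean of at least 2 independent experiments run in triplicate, with single-experiment values flagged.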

[6] = biological target: T4, Peroxisome proliferator-activated receptor gamma (Mus musculus, UniProt P37238); test: Transactivation of mouse GAL4-fused PPARgamma LBD expressed in African green monkey COS7 cells co-expressing 5Gal4 pGL3 TK Luc after overnight incubation by luciferase reporter gene assay
T4 sequence (P37238 whole entry): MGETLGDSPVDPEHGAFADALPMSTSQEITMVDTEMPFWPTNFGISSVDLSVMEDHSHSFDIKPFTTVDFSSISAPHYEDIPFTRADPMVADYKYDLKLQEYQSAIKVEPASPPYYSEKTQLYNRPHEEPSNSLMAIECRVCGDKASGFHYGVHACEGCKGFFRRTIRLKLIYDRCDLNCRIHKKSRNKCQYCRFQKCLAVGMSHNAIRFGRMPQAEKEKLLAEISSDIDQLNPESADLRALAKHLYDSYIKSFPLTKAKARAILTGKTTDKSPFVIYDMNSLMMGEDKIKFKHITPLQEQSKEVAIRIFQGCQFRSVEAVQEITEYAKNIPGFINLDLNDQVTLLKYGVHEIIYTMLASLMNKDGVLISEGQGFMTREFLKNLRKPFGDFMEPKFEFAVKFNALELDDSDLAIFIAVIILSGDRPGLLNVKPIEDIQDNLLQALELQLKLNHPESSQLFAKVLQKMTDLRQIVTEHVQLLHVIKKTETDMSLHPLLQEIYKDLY

Mus musculus [7] = test: Antidiabetic activity in C57BL/Ks mouse model of diabetic dyslipidemia assessed as decrease in plasma glucose level administered via oral gavage qd for 5 days measured 4 hrs post last dose; format: functional
How it was run: (§1)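 Homozygous male C57BL/Ks-db (db/db) mice were gavaged once daily at 10 or 30 mg/kg, for 5 or 10 days. Retro-orbital blood was drawn before treatment and 4 h after the last gavage. Glucose and triglycerides were measured in serum. Results are expressed as % variation on the final day versus the control group. Analysis was one-way ANOVA with Dunnett's test.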

Mus musculus [8] = test: Hypolipidemic activity in C57BL/Ks mouse model of diabetic dyslipidemia assessed as decrease in plasma triglyceride level at 10 mg/kg, po qd administered via gavage for 10 days measured 4 hrs post last dose; format: functional, organism-based; how it was run: as §1
Mus musculus [9] = test: Hypolipidemic activity in C57BL/Ks mouse model of diabetic dyslipidemia assessed as decrease in plasma triglyceride level at 30 mg/kg, po qd administered via gavage for 10 days measured 4 hrs post last dose; format: functional, organism-based; how it was run: as §1

Row | EC50 [2] [nM] | EC50 [3] [nM] | EC50 [4] [nM] | Activity [5] [%] | EC50 [6] [nM] | Compound | Activity (Mus musculus [1]) | Activity (Rattus norvegicus) | Activity (Mus musculus [7]) | Activity (Mus musculus [8]) | Activity (Mus musculus [9])
1 | 1560 | 727 | 1480 | 37 | 202 | O=C(O)CCCc1cc2cc(Cl)ccc2n1S(=O)(=O)c1ccc2ncsc2c1 [LANIFIBRANOR] | Dose-dependent effect | Non-Toxic | Dose-dependent effect |  | 
2 |  |  |  |  |  | O=C(O)CCc1cc2cc(Cl)ccc2n1S(=O)(=O)c1ccccc1 |  |  |  | inactive | Active
